Assay outcomes deposited in PubChem by The Scripps Research Institute Molecular Screening Center.
In the library only some 1.8% were active in any assay of this set; here they are far more common.
CHRM5 antagonist – CHRM5 antagonism in calcium assay; inhibition, % at 3 µM; CHO-hM5 cells, Fluo-8 calcium fluorescence, ACh EC80; 360,000 compounds, 0.59% hits;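 active = inhibition above a per-plate cutoff, the mean of that plate's test compounds plus 3 SD, cut at about 27% in these data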
CHRM4 agonist – agonists of human muscarinic M4 receptor (CHRM4); AID 624127; 360,000 compounds, 0.14% hits; CHO-K1 hM4/Gqi5, Fluo-8 calcium fluorescence; vehicle 0%, full acetylcholine response 100%; activation, % at 3 µM;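 active = activation above the run mean over all test wells plus 3 SD, cut at about 32% in these data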;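 note: peak over basal fluorescence ratio per well then scaled between controls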
Target sequence (P08173 whole entry, looked up): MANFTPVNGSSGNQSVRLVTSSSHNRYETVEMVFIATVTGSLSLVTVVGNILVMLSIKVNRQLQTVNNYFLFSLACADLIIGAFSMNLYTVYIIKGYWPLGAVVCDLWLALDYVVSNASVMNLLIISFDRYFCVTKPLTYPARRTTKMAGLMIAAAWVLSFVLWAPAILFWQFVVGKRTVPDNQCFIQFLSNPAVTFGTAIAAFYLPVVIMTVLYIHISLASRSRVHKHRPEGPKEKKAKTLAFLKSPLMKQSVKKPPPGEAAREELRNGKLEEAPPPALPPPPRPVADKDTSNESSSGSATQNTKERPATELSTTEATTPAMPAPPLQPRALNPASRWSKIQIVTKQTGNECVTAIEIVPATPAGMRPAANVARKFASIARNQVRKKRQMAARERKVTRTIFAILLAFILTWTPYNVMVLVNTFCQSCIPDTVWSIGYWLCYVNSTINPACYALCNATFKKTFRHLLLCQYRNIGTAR
CHRM4 PAM – CHRM4 positive allosteric modulation | P08173 | CHO-K1 hM4/Gqi5, Fluo-8 calcium fluorescence, ACh EC20; 0% = ACh EC20, 100% = maximal ACh | activation, % at 3 µM | 360,000 compounds, 0.4% hits | AID 624126;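 active = activation above its plate's cutoff, the mean activation of sample wells plus 3 SD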
M5 PAM – CHRM5 positive allosteric modulation; CHO-K1 hM5, Fluo-8 calcium, ACh EC20 PAM; 0% = ACh EC20, 100% = ACh EC100; activation, % at 3 µM; 360,000 compounds, 0.3% hits; AID 624038;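 active = activation above the run cutoff, the mean activation of all test compounds plus 3 SD, cut at about 18% in these data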
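system = human M5 receptor in CHO-K1 cells | compound = one concentration, 3 µM final (nominal) | schedule = Post-acetylcholine fluorescence recording 140 s | signal = Fluo-8 calcium dye fluorescence, kinetic read | benchmarks = low control EC20 acetylcholine (0%), high control EC100 acetylcholine (100%) | repeats = singlicate, one well per test compound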
M5 ag – agonists of human muscarinic M5 receptor (CHRM5). P08912. CHO-K1 hM5 cells, Fluo-8 calcium fluorescence; 0% DMSO wells, 100% maximal acetylcholine response. activation, % at 3 µM. 360,000 compounds, 0.19% hits. AID 624037;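 active = activation above the run's mean over test compounds plus 3 SD, cut at about 23% in these data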;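 note: signal is peak over basal fluorescence ratio across the kinetic read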
CHRM4 antagonist – blocks acetylcholine activation of human M4 receptor; CHO-hM4 cells, ACh EC80, Fluo-8 calcium fluorescence; 360,000 compounds, 0.73% hits; P08173; inhibition, % at 3 µM;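 active = inhibition above its plate's cutoff, the mean inhibition of sample wells plus 3 SD, cut at about 27% in these data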
Of the large screens only hits and unclear results are named; the others gave an inactive call.

CSc1ccccc1OCc1cc(C(=O)NCCn2ccnc2C)no1	none
CC1CC(OC(=O)C(O)c2ccccc2)CC(C)(C)N1C (stereo unspecified)	CHRM5 antagonist 88.3, CHRM4 antagonist 40.8
COc1ccc(C2CC(=O)CCN2S(=O)(=O)c2ccc(C)cc2)cc1 (stereo unspecified)	none
N#C/C(=N\Nc1ccccc1)C(N)=S	none
Cc1ccc(NC(=O)CSCc2cc(=O)n3ccsc3n2)c(C)c1	none
O=C(CSc1nnc(Cc2ccccc2)o1)N1CCc2ccccc21	none
CSc1ccc(/C=N/NC(=O)CN2CCN(Cc3ccc(Cl)cc3)CC2)cc1	CHRM4 antagonist 35
COc1cc(/C=C2\SC(=S)N(Nc3ncc(C(F)(F)F)cc3Cl)C2=O)ccc1O	CHRM4 antagonist 39
Cc1cc(C)nc(/N=C(\N)Nc2ccc(SC(F)F)cc2)n1	CHRM4 agonist 96, M5 ag 35, CHRM4 antagonist 55
CCN1CCN(C(=O)c2ccc3c(=O)n(CCc4ccccc4)c(=O)[nH]c3c2)CC1	none
CC(C)C[C@@H](CN)NC(=O)c1nc[nH]c1C(=O)N[C@@H](CC(C)C)C(=O)CNC[C@H](C)NC(=O)c1nc[nH]c1C(=O)N[C@@H](CC(C)C)C(=O)O	none
Cc1c(C(=O)N2CCN(c3ccccn3)CC2)oc2c1C(=O)CC(C)(C)C2	none
Cc1cc2cc3c(cc2nc1SCC(=O)OC(C)C)OCO3	CHRM4 PAM 23.6
CCCCC(O)(CCN1CCOCC1)c1ccc(Cl)cc1 (stereo unspecified)	CHRM5 antagonist 32, CHRM4 antagonist 68
CC1(C(=O)NS(=O)(=O)c2ccccc2Cl)CCN1C(=O)Cc1ccc(Cl)cc1Cl (stereo unspecified)	none
CSc1ccc(/C=N/NC(=O)CN2CCN(Cc3ccccc3Cl)CC2)cc1	none
CCNC(=O)CCSc1nnc(-c2ccncc2)o1	CHRM4 PAM 24
O=C(O)CCC1(CCC(=O)O)CCCC(CCC(=O)O)(CCC(=O)O)C1=O	none
CC(=O)Nc1ccc(S(=O)(=O)N2CCC(C(=O)NCCC(=O)Nc3ccccc3)CC2)cc1	M5 PAM 19.6
O=C1N[C@@H](c2ccccc2)COC(=O)[C@@H](Cc2ccc(F)cc2)C/C=C\C[C@@H]1CC(=O)N(CCO)Cc1ccccc1	CHRM4 agonist 56
COc1ccc(OC)c(-c2cc(C(=O)Nc3ccccc3C(N)=O)c3ccccc3n2)c1	CHRM4 antagonist 31
O=C(Nc1ccccc1F)c1csc(COCCO)n1	none
CC(C)N(C(=O)CN(C#N)c1nc(N(C)C)nc(N(C)C)n1)c1ccccc1	CHRM4 PAM 42
O=C(/C(=C/c1ccc(Cl)cc1)c1nc2ccccc2[nH]1)c1ccccc1	CHRM4 antagonist 38
CCOC(=O)C1(C)CCCN(C(=O)c2ccc(-c3ccccc3)cc2)C1 (stereo unspecified)	none
Cc1nn(CC(=O)NC(=O)c2ccccc2)c(C)c1[N+](=O)[O-]	CHRM4 PAM 23
O=C(O)c1ccc(CSc2nnc(COc3ccccc3)o2)cc1	none
CCCc1nc2sc3c(=O)n(N)cnc3c2c2c1CCCC2	M5 PAM 21
CC(=O)N1c2ccccc2Oc2cc3ccccc3cc21	none
Cc1nn(-c2ccccc2)c(C)c1C(=O)OCC(=O)Nc1cccc(S(N)(=O)=O)c1	none
CC(Sc1ccccc1)C(=O)N/N=C/c1cccnc1 (stereo unspecified)	none
O=C(CSc1ncnc2[nH]ncc12)Nc1nc(-c2ccc(F)c(F)c2)cs1	CHRM4 antagonist 31.3
COc1ccc(NC(=O)CN(C)C(=O)C2(c3ccccc3)CCCC2)cc1	none
O=C(NC1CC2CCCC(C1)N2C(=O)NCc1ccccc1)C1CC1 (stereo unspecified)	CHRM4 antagonist 32.2
COc1ccccc1/C=C/C(=O)N1CCN(S(=O)(=O)c2cc(C)ccc2C)CC1	none
Cc1cc(C)c2c(N)c(C(=O)NC3CCCC3)sc2n1	CHRM4 agonist 36.3, CHRM4 PAM 51.8, CHRM4 antagonist 61.3
CC(=O)N1N=C(c2ccc(Cl)cc2)OC1c1ccc(C(C)C)cc1 (stereo unspecified)	M5 PAM 33
Cc1ccc2c(c1)N(S(=O)(=O)c1ccc(F)cc1)C(C(C)(C)C)CO2 (stereo unspecified)	none
Cc1cccc(C)c1NC(=O)c1ccc([N+](=O)[O-])s1	CHRM4 PAM 25
NC(=O)CC(NC(=O)Cc1cccc2ccccc12)c1ccc(NCc2ccc(F)c(F)c2)c([N+](=O)[O-])c1 (stereo unspecified)	CHRM4 PAM 23.9
Cc1cc(C)c(CSc2ncc(-c3ccc([N+](=O)[O-])cc3)[nH]2)c(C)c1	CHRM4 antagonist 36
COc1cc(NC(=O)CCl)ccc(=O)c1	none
NC(=O)N/N=C/c1ccc([N+](=O)[O-])o1	none
O=c1ccn([C@@H]2O[C@H](CNCc3cccc4c3sc3ccccc34)[C@@H](O)[C@H]2O)c(=O)[nH]1	none
Cc1ccccc1NCC(=O)N/N=C/c1c[nH]c2ccccc12	none
CCN1/C(=C/c2ccc3cc(C)ccc3[n+]2CC)Sc2cc(C)ccc21	CHRM5 antagonist 42
Cc1cc(C)cc(N(CCC(=O)Nc2nnc(C3CC3)s2)S(=O)(=O)c2ccc(Cl)cc2)c1	CHRM4 PAM 21
O=c1/c(=C/c2ccccc2)sc2nnc(-c3cccs3)n12	M5 PAM 19
CCN(CC(=O)Nc1c(F)cccc1F)C(=O)/C=C/c1ccc(OCC#N)c(OC)c1	CHRM4 PAM 29
O=C1NC2(CCOc3ccccc32)C(=O)N1CC(=O)N(Cc1ccccc1)C1CCS(=O)(=O)C1 (stereo unspecified)	M5 PAM 22
CCN(CC)c1ncnc2c1ncn2[C@H]1CN(Cc2ccccc2)C[C@@H](CO)O1	none
CN(C)CC/C=C1\c2ccccc2Sc2cc(F)c(Cl)cc21	CHRM5 antagonist 100, CHRM4 antagonist 99
